What all share (assay type): functional
Test [1] has as its system Rattus norvegicus. Description: Antiallergic activity in sc dosed Wistar rat assessed as inhibition of ovalbumin-mediated passive cutaneous anaphylaxis by measuring wheal formation at Tmax. Summed up: (§1)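 Rat PCA: serum with heat-labile homocytotropic antibody raised in rats to crystallized ovalbumin, Bordetella pertussis vaccine adjuvant; PCA per Ovary–Bier method as modified by Goose and Blair. Test agents as sodium salts, dissolved in pH 7.2 buffer or suspended in 1% methylcellulose by solubility. ED50 from inhibition/log dose line, 95% confidence limits, slope and animal numbers given.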

Test [2] has as its system Rattus norvegicus. Kind of test: Antiallergic activity in sc dosed Wistar rat assessed as time between compound administration and ovalbumin challenge to give maximum activity by passive cutaneous anaphylaxis assay.
Test [3] concerns Rattus norvegicus. Kind of test: Antiallergic activity in po dosed Wistar rat assessed as inhibition of ovalbumin-mediated passive cutaneous anaphylaxis by measuring wheal formation administered 15 to 20 mins prior to ovalbumin challenge. Summed up:
as §1

On to `Cc1ccc2oc(=O)c(C#N)c([O-])c2c1.[Na+]`, for which the ED50 in the test on Rattus norvegicus [1] was 497 µmol/kg. In addition, the Time in the test on Rattus norvegicus [2] was found to be 10 min.
For `Cc1ccc2c([O-])c(C#N)c(=O)oc2c1.[Na+]` the same measures were 52.4 µmol/kg and 10 min.
With `Cc1ccc2c([O-])c(C#N)c(=O)oc2c1C.[Na+]`, the ED50 with Rattus norvegicus [1] is 26.2 µmol/kg. In addition, in the test with Rattus norvegicus [2], the Time turned out to be 10 min.
The corresponding values for `Cc1cc2c(cc1C)C(=O)[C-](C#N)C2=O.[Na+]` are 16.3 µmol/kg and 10 min.
For `CCc1cc2c([O-])c(C#N)c(=O)oc2cc1C.[Na+]` the same measures were 10.1 µmol/kg and 10 min.
For `N#C[C-]1C(=O)c2cc3ccccc3cc2C1=O.[Na+]` the same measures were 13.8 µmol/kg and 10 min.
Turning to `COc1ccc2oc(=O)c(C#N)c([O-])c2c1.[Na+]`, the ED50 with Rattus norvegicus [1] turned out to be 28.2 µmol/kg. For the same molecule, in the test on Rattus norvegicus [2], the Time amounted to 10 min.
For `N#Cc1c([O-])c2cc3ccccc3cc2oc1=O.[Na+]` the same measures were 211 µmol/kg and 10 min.
In the case of `CCc1ccc2c([O-])c(C#N)c(=O)oc2c1.[Na+]`, in the test on Rattus norvegicus [1], the ED50 is 23.8 µmol/kg. Besides, the Time with Rattus norvegicus [2] amounted to 10 min.
The corresponding values for `COc1cccc2c1C(=O)[C-](C#N)C2=O.[Na+]` (stereo not given) are 90.2 µmol/kg and 10 min.
For `N#C[C-]1C(=O)c2cccnc2C1=O.[Na+]` (stereo not given) the same measures were 90.6 µmol/kg and 10 min.
For `O=C([O-])c1cc(=O)c2c(OCC(O)COc3cccc4oc(C(=O)[O-])cc(=O)c34)cccc2o1.[Na+].[Na+]` [CROMOLYN SODIUM] the same measures were 13.1 µmol/kg and 10 min.
As for `Cc1cc2oc(=O)c(C#N)c([O-])c2cc1C.[Na+]`, the ED50 in the test with Rattus norvegicus [1] was 15.2 µmol/kg. Further, the Time in the test on Rattus norvegicus [2] is recorded as 10 min.
The corresponding values for `N#C[C-]1C(=O)c2ccncc2C1=O.[Na+]` (stereo not given) are 120 µmol/kg and 10 min.
The corresponding values for `N#C[C-]1C(=O)c2ccc(Cl)cc2C1=O.[Na+]` (stereo not given) are 59.7 µmol/kg and 10 min.
For `CCOc1ccc2c([O-])c(C#N)c(=O)oc2c1.[Na+]` the same measures were 15.1 µmol/kg and 10 min.
For `N#C[C-]1C(=O)c2ccccc2C1=O.[Na+]`, the 50% effective dose (ED50) in the test on Rattus norvegicus [1] worked out at 85.3 µmol/kg. Also, in the test with Rattus norvegicus [2], the Time came to 10 min.
For `Cc1cccc2c1C(=O)[C-](C#N)C2=O.[Na+]` (stereo not given) the same measures were 74 µmol/kg and 10 min.
With `CCc1cc2oc(=O)c(C#N)c([O-])c2cc1CC.[Na+]`, the figures for the ED50 in the test on Rattus norvegicus [1] and with Rattus norvegicus [3] were 7.6 µmol/kg and 60 µmol/kg, respectively. The Time with Rattus norvegicus [2] came out at 10 min.
Turning to `Cc1ccc2c(c1)C(=O)[C-](C#N)C2=O.[Na+]` (stereo not given), in the test on Rattus norvegicus [1], the ED50 was 44.1 µmol/kg. Further, the Time in the test with Rattus norvegicus [2] is reported as 10 min.
The corresponding values for `N#Cc1c([O-])c2ccccc2oc1=O.[Na+]` are 39.1 µmol/kg and 10 min.
For `N#Cc1c([O-])c2cc3c(cc2oc1=O)CCCC3.[Na+]` the same measures were 16.4 µmol/kg and 10 min.
The corresponding values for `Cc1cccc2c([O-])c(C#N)c(=O)oc12.[Na+]` are 32.8 µmol/kg and 10 min.
Take `CCc1cc2c(cc1CC)C(=O)[C-](C#N)C2=O.[Na+]`: the ED50 with Rattus norvegicus [1] worked out at 10.9 µmol/kg; in the test on Rattus norvegicus [3], 60 µmol/kg. For the same molecule, in the test with Rattus norvegicus [2], the Time amounted to 20 min.

The record behind these values is ChEMBL document CHEMBL3244045, “2-cyano-1,3-dicarbonyl compounds with antiallergic activity” (1977).
